Calls of active or inactive are those of the source. The calls are words filed in the database; no cut-off is given here.
Experiments:
Cavia porcellus = test: Antiinflammatory activity against LTB4-evoked eosinophilic pulmonary inflammation in Hartley guinea pig at 10 mg/kg, po after 1 hr treated before LTB4 challenge; assay type: functional, organism-based; design: dose 10 mg/kg
Summary of the method: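 Male Hartley guinea pigs (250-350 g) were dosed orally with 10 mg/kg in 2% Klucel LF/0.1% Tween-80. One hour later they were exposed to 10 μg/mL LTB4 aerosol for 20 min. BAL (3 × 5 mL HBSS) was done 2 h after challenge under pentobarbital. Cells were counted, and differentials of at least 300 cells were taken on Wright-stained cytospins. Analysis by two-way ANOVA/Bonferroni; 4-20 animals per group.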

[1] = Cmax in Sprague-Dawley rat at 10 mg/kg, po; assay type: ADME, organism-based; design: dose 10 mg/kg, route oral; conditions: in vivo
Summary of the method: (§1)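 Rat single-dose PK, n = 3, with oral dosing at 10 mg/kg and intravenous dosing at 2.5 or 5 mg/kg.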

Rattus norvegicus [2] = test: Toxicity in rat assessed as aspartate aminotransferase level at 40 mg/kg, po qd treated for 14 days; assay type: organism-based; design: dose 40 mg/kg, route oral; conditions: in vivo, 336 h
Summary of the method: (§2)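 Male Han-Wistar rats (200-230 g), n = 4 per group, were given 40 or 400 (mg/kg)/day orally for 14 days in 2% Klucel LF/0.1% Tween-80 versus vehicle. Body weight was recorded at pretreatment and on days 1, 8 and 14, and food intake weekly. Clinical chemistry was sampled on day 5 and at necropsy. Organs were formalin-fixed and H&E stained. Data are given as mean ± SD and analysed by Bartlett's test.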

Rattus norvegicus [3] = test: Toxicity in rat assessed as effect on food consumption at 400 mg/kg, po qd treated for 14 days; assay type: organism-based; design: dose 400 mg/kg, route oral; conditions: in vivo, 336 h; summary of the method: as §2
Rattus norvegicus [4] = test: Hepatotoxicity in rat assessed as increase in ALT level at 40 mg/kg, po qd after 5 days; assay type: toxicity, organism-based; design: dose 40 mg/kg, route oral; conditions: in vivo, 120 h; summary of the method: as §2
Rattus norvegicus [5] = test: Toxicity in rat assessed as aspartate aminotransferase level at 400 mg/kg, po qd treated for 14 days; assay type: organism-based; design: dose 400 mg/kg, route oral; conditions: in vivo, 336 h; summary of the method: as §2
Cytochrome P450 2C9 = Cytochrome P450 2C9 (Homo sapiens, UniProt P11712); test: Inhibition of CYP2C9 fluorescence method; assay type: ADME
Cytochrome P450 2C9, sequence (P11712 whole entry): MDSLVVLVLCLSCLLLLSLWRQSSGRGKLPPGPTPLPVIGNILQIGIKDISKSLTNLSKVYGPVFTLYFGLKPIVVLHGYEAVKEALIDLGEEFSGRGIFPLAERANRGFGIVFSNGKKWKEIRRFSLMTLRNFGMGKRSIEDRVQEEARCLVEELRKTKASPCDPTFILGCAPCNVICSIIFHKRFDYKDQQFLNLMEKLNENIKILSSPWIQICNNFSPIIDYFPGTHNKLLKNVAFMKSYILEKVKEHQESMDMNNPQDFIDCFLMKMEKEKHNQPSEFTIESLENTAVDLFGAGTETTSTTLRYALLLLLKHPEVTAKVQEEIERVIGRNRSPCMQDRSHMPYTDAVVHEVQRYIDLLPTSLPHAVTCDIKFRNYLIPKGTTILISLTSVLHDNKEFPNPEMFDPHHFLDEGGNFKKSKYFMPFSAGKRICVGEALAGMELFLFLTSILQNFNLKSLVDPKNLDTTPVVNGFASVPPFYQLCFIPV

Rattus norvegicus [6] = test: Toxicity in rat assessed as effect on body weight at 400 mg/kg, po qd treated for 14 days; assay type: organism-based; design: dose 400 mg/kg, route oral; conditions: in vivo, 336 h; summary of the method: as §2
[7] = Volume of distribution at steady state in Sprague-Dawley rat at 5 mg/kg, iv; assay type: ADME, organism-based; design: dose 5 mg/kg, route intravenous; conditions: in vivo, read-out: Vdss; summary of the method: as §1
Rattus norvegicus [8] = test: Toxicity in rat assessed as alkaline phosphatase level at 400 mg/kg, po qd treated for 14 days; assay type: organism-based; design: dose 400 mg/kg, route oral; conditions: in vivo, 336 h; summary of the method: as §2
Rattus norvegicus [9] = test: Hepatotoxicity in po dosed rat assessed as increase in total bilirubin level treated for 14 days measured; assay type: toxicity, organism-based; conditions: in vivo, 336 h
Neutrophil = test: Inhibition of LTB4-stimulated human neutrophils migration after 30 mins by using CyQuant GR fluorescent dye; assay type: functional, cell-based; conditions: Homo sapiens, Neutrophil, 0.5 h; read-out: IC50
Summary of the method: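 Human blood neutrophils (95-97% pure, isolated over Lympholyte-poly) at 5 × 10^6 cells/mL were preincubated with compound (3 × 10^-12 to 1 × 10^-6 M final) for 30 min at 37 C. Migration toward 100 ng/mL LTB4 across a polycarbonate membrane ran 90 min at 37 C. Migrated cells were lysed with CyQuant GR and read at 480/520 nm. IC50 was taken from a sigmoidal fit of % inhibition.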

Rattus norvegicus [10] = test: Hepatotoxicity in rat assessed as increase in ALT level at 40 mg/kg, po qd after 15 days; assay type: toxicity, organism-based; design: dose 40 mg/kg, route oral; conditions: in vivo, 360 h; summary of the method: as §2
[11] = target: T1, Leukotriene B4 receptor 1 (Homo sapiens, UniProt Q15722); test: Antagonist activity at BLT1 receptor expressed in human HL60 cells assessed as inhibition of LTB4-stimulated calcium flux after 30 mins; assay type: functional, cell-based, HL-60; conditions: read-out: IC50
T1 sequence (Q15722 whole entry): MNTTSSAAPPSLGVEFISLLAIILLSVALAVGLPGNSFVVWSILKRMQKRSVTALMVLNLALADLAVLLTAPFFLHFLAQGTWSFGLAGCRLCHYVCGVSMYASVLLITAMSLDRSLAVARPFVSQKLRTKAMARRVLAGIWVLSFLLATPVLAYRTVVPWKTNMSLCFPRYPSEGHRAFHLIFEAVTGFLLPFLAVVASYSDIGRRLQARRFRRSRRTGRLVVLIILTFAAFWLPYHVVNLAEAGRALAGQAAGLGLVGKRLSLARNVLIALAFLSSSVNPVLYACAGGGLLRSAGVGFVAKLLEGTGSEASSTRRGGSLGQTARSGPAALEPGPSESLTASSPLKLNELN
Summary of the method: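 HL-60 cells grown in RPMI-1640 with 20% FBS were plated at 2.0 × 10^5 cells/ml with 1 μM retinoic acid. They were dye-loaded in HBSS/20 mM HEPES/5 mM probenecid (0.05% BSA in the replacement buffer) for 1 h at 37 C. Compound (5 × 10^-11 to 3 × 10^-6 M final) was added for 30 min at room temperature, then 0.5 μM LTB4. Fluorescence was read every 1.5 s for 100 s and peak increase scored as % inhibition versus DMSO control.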

[12] = target: T2, Leukotriene B4 receptor 2 (Homo sapiens, UniProt Q9NPC1); test: Antagonist activity at FLAG-tagged human BLT2 receptor expressed in HEK293 cells assessed as inhibition of LTB4-stimulated calcium mobilization preincubated for 10 mins before LTB4 challenge; assay type: functional, cell-based
T2 sequence (Q9NPC1 whole entry): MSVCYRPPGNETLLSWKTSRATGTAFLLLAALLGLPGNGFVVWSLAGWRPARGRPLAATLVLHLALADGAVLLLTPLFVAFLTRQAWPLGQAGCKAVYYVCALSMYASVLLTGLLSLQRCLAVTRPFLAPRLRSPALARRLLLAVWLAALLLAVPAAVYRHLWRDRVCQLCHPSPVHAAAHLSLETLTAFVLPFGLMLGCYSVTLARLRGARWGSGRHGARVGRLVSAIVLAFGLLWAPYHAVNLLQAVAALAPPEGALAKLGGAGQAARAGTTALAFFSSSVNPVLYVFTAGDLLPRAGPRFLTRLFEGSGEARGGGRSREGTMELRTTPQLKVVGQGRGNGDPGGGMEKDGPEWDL

Rattus norvegicus [13] = test: Hepatotoxicity in rat assessed as increase in ALT level at 400 mg/kg, po qd treated after 5 days; assay type: toxicity, organism-based; design: dose 400 mg/kg, route oral; conditions: in vivo, 120 h; summary of the method: as §2
Cytochrome P450 3A4 = Cytochrome P450 3A4 (Homo sapiens, UniProt P08684); test: Inhibition of CYP3A4 fluorescence method; assay type: ADME
Cytochrome P450 3A4, sequence (P08684 whole entry): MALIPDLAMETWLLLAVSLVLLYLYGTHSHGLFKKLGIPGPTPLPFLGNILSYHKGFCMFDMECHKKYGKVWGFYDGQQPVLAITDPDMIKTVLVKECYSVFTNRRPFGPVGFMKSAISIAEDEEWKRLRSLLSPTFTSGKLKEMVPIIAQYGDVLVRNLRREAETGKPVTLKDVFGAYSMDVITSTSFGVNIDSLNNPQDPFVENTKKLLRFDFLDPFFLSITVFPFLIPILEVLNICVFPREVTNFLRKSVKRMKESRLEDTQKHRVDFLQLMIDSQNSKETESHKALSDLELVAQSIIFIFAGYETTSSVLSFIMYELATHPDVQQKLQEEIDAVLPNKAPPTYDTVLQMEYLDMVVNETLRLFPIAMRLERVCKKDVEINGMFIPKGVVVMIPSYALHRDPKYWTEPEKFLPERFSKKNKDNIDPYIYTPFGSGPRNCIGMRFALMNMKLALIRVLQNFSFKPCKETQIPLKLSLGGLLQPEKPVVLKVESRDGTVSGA
Summary of the method: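 High-throughput CYP panel covering 1A2, 2D6, 2C9, 2C19 and 3A4, using fluorogenic substrates. IC50 was determined in μM.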

[14] = target: T1, Leukotriene B4 receptor 1; test: Antagonist activity at FLAG-tagged human BLT1 receptor expressed in HEK293 cells assessed as inhibition of LTB4-stimulated calcium mobilization preincubated for 10 mins before LTB4 challenge; assay type: functional, cell-based
Rattus norvegicus [15] = test: Hepatotoxicity in rat assessed as increase in ALT level at 400 mg/kg, po qd treated after 15 days; assay type: toxicity, organism-based; design: dose 400 mg/kg, route oral; conditions: in vivo, 360 h; summary of the method: as §2
[16] = Tmax in Sprague-Dawley rat at 10 mg/kg, po; assay type: ADME, organism-based; design: dose 10 mg/kg, route oral; conditions: in vivo; summary of the method: as §1
[17] = Oral bioavailability in Sprague-Dawley rat at 10 mg/kg, po; assay type: ADME, organism-based; conditions: in vivo; summary of the method: as §1
Rattus norvegicus [18] = test: Toxicity in rat assessed as alkaline phosphatase level at 40 mg/kg, po qd treated for 14 days; assay type: organism-based; design: dose 40 mg/kg, route oral; conditions: in vivo, 336 h; summary of the method: as §2

Q: With `O=C(O)CCCOc1cccc(CCCCCCOc2cc(-c3ccsc3)cc(-c3ccc4c(c3)OCO4)c2)c1CCC(=O)O` as the compound, how does the Activity (Cavia porcellus) read?
A: Its Activity is “Active”.

Q: What about the Cmax [1] of the same compound?
A: Its Cmax is 6.21 µM.

Q: What about the Activity (Rattus norvegicus [2]) of the same compound?
A: Its Activity is “Non-toxic”.

Q: And the Activity (Rattus norvegicus [3])?
A: The Activity was “Non-toxic”.

Q: What about the Activity (Rattus norvegicus [4]) of the same compound?
A: The Activity was 40 IU/L.

Q: And the Activity (Rattus norvegicus [5])?
A: The Activity was “Non-toxic”.

Q: And the IC50 (Cytochrome P450 2C9)?
A: Its IC50 is 3900 nM.

Q: What about the Activity (Rattus norvegicus [6]) of the same compound?
A: Its Activity is “Non-toxic”.

Q: What about the Vd [7] of the same compound?
A: Its Vd is 0.22 L/kg.

Q: And the Activity (Rattus norvegicus [8])?
A: Its Activity is “Non-toxic”.

Q: What about the Activity (Rattus norvegicus [9]) of the same compound?
A: Its Activity is “Toxic”.

Q: What about the IC50 (Neutrophil) of the same compound?
A: The IC50 was 0.1 nM.

Q: What about the Activity (Rattus norvegicus [10]) of the same compound?
A: The Activity was 38 IU/L.

Q: What about the IC50 [11] of the same compound?
A: Its IC50 is 0.44 nM.

Q: What about the IC50 [12] of the same compound?
A: The IC50 was 164 nM.

Q: What about the Activity (Rattus norvegicus [13]) of the same compound?
A: Its Activity is 58 IU/L.

Q: What about the IC50 (Cytochrome P450 3A4) of the same compound?
A: The IC50 was > 7500 nM.

Q: And the IC50 [14]?
A: The IC50 was 114 nM.

Q: What about the Activity (Rattus norvegicus [15]) of the same compound?
A: Its Activity is 125 IU/L.

Q: And the Tmax [16]?
A: The Tmax was 3 h.

Q: And the bioavailability [17]?
A: Its bioavailability is 70%.

Q: What about the Activity (Rattus norvegicus [18]) of the same compound?
A: Its Activity is “Non-toxic”.

Q: Which results are given for `O=C(O)CCCOc1cccc(CCCCCCOc2cc(-c3cccc(F)c3)cc(-c3ccc4c(c3)OCO4)c2)c1CCC(=O)O`?
A: Activity (Cavia porcellus): Active; Cmax [1]: 2.25 µM; Activity (Rattus norvegicus [2]): Non-toxic; Activity (Rattus norvegicus [3]): Non-toxic; Activity (Rattus norvegicus [4]): 40 IU/L; Activity (Rattus norvegicus [5]): Non-toxic; IC50 (Cytochrome P450 2C9): > 25000 nM; Activity (Rattus norvegicus [6]): Non-toxic; Vd [7]: 0.98 L/kg; Activity (Rattus norvegicus [8]): Non-toxic; Activity (Rattus norvegicus [9]): Toxic; IC50 (Neutrophil): 3.68 nM; Activity (Rattus norvegicus [10]): 35 IU/L; IC50 [11]: 1.19 nM; IC50 [12]: 194 nM; Activity (Rattus norvegicus [13]): 69 IU/L; IC50 (Cytochrome P450 3A4): > 7500 nM; IC50 [14]: 129 nM; Activity (Rattus norvegicus [15]): 121 IU/L; Tmax [16]: 5 h; bioavailability [17]: 88%; Activity (Rattus norvegicus [18]): Non-toxic

Source: ChEMBL document CHEMBL1158546, “Discovery of novel and potent leukotriene B4 receptor antagonists. Part 1” (J Med Chem, 2010)
